Assay outcomes deposited in PubChem BioAssay by several laboratories.
Rows were chosen to be rich in hits. Some 2.2% of all compounds tested hit in one or more screens of this group.
core dimer inh: HCV core protein dimerization inhibition; TR-FRET GST/Flag-core106 dimerization, 1536-well; inhibition, % at 5 µM; 0.33% of 300,000 active;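 active = inhibition above the mean of all tested compounds plus 3 SD, set per screening campaign, cut at about 45% in these data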
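System: GST-tagged and Flag-tagged HCV core protein residues 1-106 / Input: core106 proteins, GST 13.5 nM and Flag 17 nM / Buffer or medium: KF-containing HEPES buffer, pH 7.45, DTT, CHAPS, BSA / Probe or stimulus: Eu-anti-GST and XL665-anti-Flag labelled anti-tag antibodies / Schedule: 4 h, 22.5 °C incubation / Technique: TR-FRET 671 and 617 nm emission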
FID counter: counter-screen for HCV NS3 helicase inhibitors: DNA intercalator displacement; DNA fluorescent intercalator displacement, fluorescence; inhibition, % at 7.9 µM; 0.17% of 290,000 active; in the data active = inhibition above about 37%;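 note: 0% = vehicle and 100% = reference compound; higher means more ethidium bromide displaced from hairpin DNA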
GPR7 antag: antagonists of human GPR7 (neuropeptides B/W receptor 1); P48145; GPR7-expressing cells, fluorescence antagonist assay; inhibition, % at 4.4 µM; 1.1% of 290,000 active; AID 1861; in the data active = inhibition above about 16%, passing the limit was not always enough;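 note: cells stimulated with the agonist NPW; 0% = agonist with vehicle and 100% = vehicle without agonist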
GRK2 aptamer HTS: human GRK2 inhibition via aptamer displacement | P25098 | bead flow cytometry, FAM-aptamer displacement from GRK2 | inhibition of aptamer binding, % at 10 µM | 0.59% of 330,000 active | AID 488847;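 active = inhibition of aptamer binding above 40%, roughly 3 SD of noise, on plates passing a quality check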;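 note: median bead fluorescence of bound FAM aptamer so fluorescent compounds give negative values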
NS3 helicase inh: inhibitors of Hepatitis C virus NS3 helicase; NS3 helicase DNA unwinding, Cy5 molecular beacon fluorescence; inhibition, % at 10.9 µM; 0.56% of 290,000 active; AID 1800;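 active = inhibition above the mean of all tested compounds plus 3 SD, set per campaign, cut at about 35% in these data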;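 note: 0% = DMSO wells and 100% = thioflavine S control wells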
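Measured by: Cy5 fluorescence, 0 and 60 min reads / Assay system: NS3 helicase fragment of HCV / Control set: low DMSO, high thioflavine S at 110 µM / Times: 1 h reaction at 25 °C, ATP-initiated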
DAGLB inhibitor: blocks human DAGLB lipase activity; HEK293T DAGLB membrane lysate, EnzChek fluorogenic substrate; inhibition, % at 5.17 µM; Q8NCG7; 0.059% of 340,000 active; in the data active = inhibition above about 34%;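 note: 0% = enzyme with vehicle and 100% = wells lacking enzyme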
Target sequence (Q8NCG7 whole entry, looked up): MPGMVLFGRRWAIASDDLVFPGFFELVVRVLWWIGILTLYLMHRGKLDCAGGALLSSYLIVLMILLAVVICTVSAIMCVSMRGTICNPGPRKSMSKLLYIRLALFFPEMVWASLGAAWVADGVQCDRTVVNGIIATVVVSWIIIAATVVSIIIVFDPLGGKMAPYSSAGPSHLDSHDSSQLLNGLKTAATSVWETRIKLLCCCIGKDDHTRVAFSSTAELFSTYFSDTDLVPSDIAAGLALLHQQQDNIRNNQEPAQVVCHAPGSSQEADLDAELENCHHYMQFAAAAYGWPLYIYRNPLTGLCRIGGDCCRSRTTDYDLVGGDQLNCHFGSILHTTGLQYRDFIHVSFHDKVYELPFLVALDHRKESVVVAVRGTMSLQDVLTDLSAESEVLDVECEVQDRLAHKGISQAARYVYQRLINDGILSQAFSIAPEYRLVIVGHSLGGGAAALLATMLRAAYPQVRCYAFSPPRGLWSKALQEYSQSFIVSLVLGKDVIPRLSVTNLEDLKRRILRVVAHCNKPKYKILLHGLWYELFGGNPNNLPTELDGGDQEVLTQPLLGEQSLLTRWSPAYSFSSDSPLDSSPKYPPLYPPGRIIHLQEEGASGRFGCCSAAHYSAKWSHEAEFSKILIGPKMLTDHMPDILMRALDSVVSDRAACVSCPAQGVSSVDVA
GPR7 antag conf: confirmation of human GPR7 antagonists; inhibition, % at 4.4 µM; GPR7-expressing cells, calcium fluorescence antagonist mode; shares compounds with GPR7 antag; 52% of 2,400 active; in the data active = inhibition above about 24%;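 note: stimulated with the GPR7 agonist NPW; 0% = agonist plus vehicle and 100% = vehicle alone without agonist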
MCHR1 antagonist: antagonizes human MCHR1, a GPR7 antagonist counter-screen; shares compounds with GPR7 antag; MCHR1-expressing cells, fluorescence antagonist assay; inhibition, % at 4.4 µM; 62% of 2,400 active; AID 2148; in the data active = inhibition above about 22%;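 note: 0% = vehicle with agonist and 100% = vehicle without agonist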
Active calls of the source: *.

How did CN(CC(=O)Nc1cccc(F)c1)C(=O)c1ccc(COc2ccccc2)o1 do in these assays?
core dimer inh: -1; GRK2 aptamer HTS: 2; DAGLB inhibitor: -2

Results for COc1ccc(-n2c(-c3ccc(Cl)cc3)c[n+]3c2CCc2ccccc2-3)cc1 ?
core dimer inh: 0; FID counter: 5; GPR7 antag: 31*; GRK2 aptamer HTS: 0; NS3 helicase inh: -27; DAGLB inhibitor: 4; GPR7 antag conf: 33*; MCHR1 antagonist: 35*

Results for CCN(CC)CCSc1nc2ccccc2c(=S)n1-c1ccccc1 ?
core dimer inh: -4; FID counter: 45*; GPR7 antag: 40*; GRK2 aptamer HTS: 0; NS3 helicase inh: -70; GPR7 antag conf: 40*; MCHR1 antagonist: 39*

Results for O=C(NC1CCCC1)C(c1ccccc1)N(Cc1ccco1)C(=O)Cc1cccs1 (stereo unspecified) ?
core dimer inh: 9; FID counter: -27; GPR7 antag: 42*; GRK2 aptamer HTS: 2; NS3 helicase inh: 2; DAGLB inhibitor: -4; GPR7 antag conf: 35*; MCHR1 antagonist: 21

How did C=CCn1c(O)c(N=Nc2ccccc2[N+](=O)[O-])c2ccccc21 do in these assays?
DAGLB inhibitor: 8

How did c1ccc2c(c1)ncc1cccn12 do in these assays?
core dimer inh: -1; FID counter: 2; GPR7 antag: 15; GRK2 aptamer HTS: 0; NS3 helicase inh: 0; DAGLB inhibitor: 3

Results for CC(C)(C)C(=O)Nc1ccc(Sc2ccc([N+](=O)[O-])cc2)cc1 ?
core dimer inh: -2; FID counter: -1; GPR7 antag: 25*; GRK2 aptamer HTS: 1; NS3 helicase inh: -6; DAGLB inhibitor: -5; GPR7 antag conf: 23; MCHR1 antagonist: 69*

What do the screens show for `CCCC(=O)Oc1ccc(-c2nccc(C(OC)OC)n2)cc1`?
core dimer inh: -8; FID counter: -19; GPR7 antag: -13; GRK2 aptamer HTS: 1; NS3 helicase inh: -3; DAGLB inhibitor: -3

How did C/C(CC(=O)Nc1cccc2c1CCCC2)=N\NC(=O)c1cccc2ccccc12 do in these assays?
core dimer inh: -2; FID counter: -14; GPR7 antag: 16; GRK2 aptamer HTS: 6; NS3 helicase inh: 6; DAGLB inhibitor: 1

Results for C=CCn1c(O)c(C2=c3ccccc3=NC2=O)c2ccccc21 ?
core dimer inh: 1; FID counter: 8; GPR7 antag: 38*; GRK2 aptamer HTS: 1; NS3 helicase inh: 10; DAGLB inhibitor: -1; GPR7 antag conf: 46*; MCHR1 antagonist: 86*

What do the screens show for `O=C(c1ccc(S(=O)(=O)Nc2ccccc2)cc1)N1CCCCCCC1`?
core dimer inh: -7; FID counter: -36; GPR7 antag: 25*; GRK2 aptamer HTS: 1; NS3 helicase inh: -1; DAGLB inhibitor: 0; GPR7 antag conf: 19; MCHR1 antagonist: 17

How did CCC(C)c1ccc(S(=O)(=O)N2CCN3CCCC3C2)cc1 (stereo unspecified) do in these assays?
core dimer inh: 5; FID counter: 2; GPR7 antag: -5; GRK2 aptamer HTS: 13; NS3 helicase inh: -6; DAGLB inhibitor: -5

What do the screens show for `O=C(CN1C(=O)NC2(CCCCC2)C1=O)NC1CCCc2ccccc21` (stereo unspecified)?
core dimer inh: 5; FID counter: -11; GPR7 antag: -10; GRK2 aptamer HTS: 2; NS3 helicase inh: -1; DAGLB inhibitor: -2

How did Cc1cc(N2CCC(C)CC2)nc(NCc2ccccc2)n1 do in these assays?
core dimer inh: -6; FID counter: 10; GPR7 antag: 30*; GRK2 aptamer HTS: 0; NS3 helicase inh: -75; DAGLB inhibitor: -1; GPR7 antag conf: 58*; MCHR1 antagonist: 83*

Results for CC(=O)c1cccc(N=Cc2c(O)c3ccccc3oc2=O)c1 ?
core dimer inh: 14; FID counter: -8; GPR7 antag: -16; GRK2 aptamer HTS: 0; NS3 helicase inh: 18; DAGLB inhibitor: 2

How did N=c1n(CCO)c2ccccc2n1CCOc1ccc(Cl)cc1Cl do in these assays?
core dimer inh: -2; FID counter: 14; GPR7 antag: 31*; GRK2 aptamer HTS: 0; NS3 helicase inh: -65; DAGLB inhibitor: 4; GPR7 antag conf: 58*; MCHR1 antagonist: 43*

How did COc1ccc(-c2onc(C)c2-c2cnn(-c3ccccc3)c2)c(O)c1C do in these assays?
core dimer inh: 7; FID counter: -18; GPR7 antag: 32*; GRK2 aptamer HTS: 4; NS3 helicase inh: -10; DAGLB inhibitor: -1; GPR7 antag conf: 25*; MCHR1 antagonist: 34*

Results for CCCc1n[nH]c(=S)n1Cc1ccco1 ?
core dimer inh: -1; FID counter: -12; GPR7 antag: -7; GRK2 aptamer HTS: 0; NS3 helicase inh: 11; DAGLB inhibitor: 0

Results for O=C(N/C(=C/c1cccc([N+](=O)[O-])c1)C(=O)N1CCOCC1)c1ccc(Br)cc1 ?
core dimer inh: -9; FID counter: -25; GPR7 antag: -5; GRK2 aptamer HTS: 1; NS3 helicase inh: 6; DAGLB inhibitor: -3

What do the screens show for `CCOc1ccc(Cn2ccnc2)cc1[N+](=O)[O-]`?
core dimer inh: 0; FID counter: 5; GPR7 antag: -3; GRK2 aptamer HTS: 0; NS3 helicase inh: 2; DAGLB inhibitor: -1

What do the screens show for `COc1cc2c(cc1OC)C(=O)N1[C@H]3c4ccccc4OC[C@@H]3[C@H](c3ccccc3)[C@]1(C)C(=O)N2`?
core dimer inh: 25; GRK2 aptamer HTS: 0; DAGLB inhibitor: 1

What do the screens show for `Clc1cc2nc[nH]c2cc1Cl`?
core dimer inh: -1; FID counter: -1; GPR7 antag: -8; GRK2 aptamer HTS: 0; NS3 helicase inh: -12; DAGLB inhibitor: -5

What do the screens show for `O=CN1CCN(C=O)C(O)C1O` (stereo unspecified)?
DAGLB inhibitor: 0

What do the screens show for `O=C(NNC(=O)c1cc(-c2cccc(Br)c2)nc2ccccc12)c1csc(N2CCOCC2)n1`?
core dimer inh: 8; GRK2 aptamer HTS: 2; DAGLB inhibitor: 5

Results for O=C(O)c1ccc(N=Nc2c(O)[nH]c3ccc(Br)cc23)cc1 ?
core dimer inh: -17; FID counter: -4; GPR7 antag: 11; GRK2 aptamer HTS: 7; NS3 helicase inh: 11; DAGLB inhibitor: 0
